The results in this text go back to ChEMBL document CHEMBL4049422, “Discovery of Novel Indazole Derivatives as Orally Available β3-Adrenergic Receptor Agonists Lacking Off-Target-Based Cardiovascular Side Effects” (J Med Chem, 2017).

The target of data set [1] is T1, Beta-3 adrenergic receptor (Homo sapiens, UniProt P13945). As to the kind of experiment: Agonist activity at recombinant human beta3 adrenergic receptor expressed in CHO cells assessed as accumulation of cyclic AMP after 30 mins. It is filed as cell-based.
Target sequence in this assay (P13945 whole entry): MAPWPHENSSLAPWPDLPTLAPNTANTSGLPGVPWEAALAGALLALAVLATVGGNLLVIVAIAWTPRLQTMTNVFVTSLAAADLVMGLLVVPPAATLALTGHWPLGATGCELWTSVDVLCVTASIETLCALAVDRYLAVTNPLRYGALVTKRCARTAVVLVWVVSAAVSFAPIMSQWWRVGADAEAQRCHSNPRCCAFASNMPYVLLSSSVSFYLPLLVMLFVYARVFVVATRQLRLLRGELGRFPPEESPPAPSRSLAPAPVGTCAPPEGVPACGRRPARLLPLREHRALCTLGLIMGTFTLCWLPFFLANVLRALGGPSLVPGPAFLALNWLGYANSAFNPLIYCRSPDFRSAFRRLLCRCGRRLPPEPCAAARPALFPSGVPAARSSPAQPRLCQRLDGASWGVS
Data set [2] has as its target T1, Beta-3 adrenergic receptor. Nature of the data set: Intrinsic activity at recombinant human beta3 adrenergic receptor expressed in CHO cells assessed as accumulation of cyclic AMP after 30 mins relative to isoproterenol. It is filed as cell-based.
Target sequence in this assay (P13945 whole entry, looked up): as the sequence (P13945 whole entry) above
The target of data set [3] is T2, Alpha-1A adrenergic receptor (Homo sapiens, UniProt P35348).
T2 sequence (P35348 whole entry): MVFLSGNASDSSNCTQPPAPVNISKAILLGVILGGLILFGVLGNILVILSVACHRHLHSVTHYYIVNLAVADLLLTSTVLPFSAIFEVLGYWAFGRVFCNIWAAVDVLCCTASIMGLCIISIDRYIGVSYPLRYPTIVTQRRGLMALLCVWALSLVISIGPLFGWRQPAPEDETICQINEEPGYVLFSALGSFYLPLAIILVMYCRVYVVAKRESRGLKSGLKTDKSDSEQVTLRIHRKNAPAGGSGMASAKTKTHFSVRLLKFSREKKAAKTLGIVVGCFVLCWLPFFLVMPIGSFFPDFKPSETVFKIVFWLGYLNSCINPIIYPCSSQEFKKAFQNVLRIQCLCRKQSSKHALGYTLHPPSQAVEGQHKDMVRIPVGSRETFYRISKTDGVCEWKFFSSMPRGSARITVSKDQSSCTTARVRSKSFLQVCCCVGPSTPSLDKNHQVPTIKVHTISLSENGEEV
As to the kind of experiment: Agonist activity at recombinant human alpha1A adrenergic receptor expressed in HEK293 cells assessed as intercellular Ca mobilization by Fura-2AM dye-based fluorescence assay. It is filed as cell-based.

Data set [4] concerns the target T2, Alpha-1A adrenergic receptor. As to the kind of experiment: Intrinsic activity at recombinant human alpha1A adrenergic receptor expressed in HEK293 cells assessed as intercellular Ca mobilization by Fura-2AM dye-based fluorescence assay relative to norepinephrine. It is filed as cell-based. The note with it: read-out: Intrinsic activity.
For the next data set, the species on record is Homo sapiens. As to the kind of experiment: Selectivity ratio of EC50 for recombinant human alpha1A adrenergic receptor to EC50 for recombinant human beta3 adrenergic receptor.
Data set [5] can be described thus: Intrinsic clearance in human liver microsomes at 1 uM in presence of NADPH by LC-MS/MS analysis. It is filed as ADME, microsome. The note with it: […]. The essentials: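 Pooled mixed-gender human liver microsomes (0.5 mg/mL) in 100 mM potassium phosphate pH 7.4 with NADPH-regenerating mix plus UDP-GA, test compound 1 µM, 15 min at 37 °C. Acetonitrile stop, LC-MS/MS. k from the remaining fraction. CLint,u is scaled with 48.8 mg protein/g liver and 25.7 g liver/kg, and corrected by fu from equilibrium dialysis (1 µM, 0.5 mg/mL, 6 h, 37 °C).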
(Liver microsomes are a subcellular fraction often used to study metabolism.)

Data set [6] in a line: Solubility of the compound at pH 1.2 buffer solution after 18 hrs by HPLC analysis. It is filed as physicochemical.
Data set [7] can be described thus: Solubility of the compound at pH 6.8 buffer solution after 18 hrs by HPLC analysis. It is filed as physicochemical.
A short description of data set [8]: Membrane permeability in MDCK cells at 50 uM after 60 mins by LC-MS/MS analysis. The note with it: dog, read-out: permeability. It is filed as ADME, cell-based, Canis lupus familiaris.
The target in data set [9] is T3, Beta-1 adrenergic receptor (Homo sapiens, UniProt P08588). Nature of the data set: Agonist activity at recombinant human beta1 adrenergic receptor expressed in CHO cells assessed as accumulation of cyclic AMP after 30 mins. It is filed as cell-based.
In data set [10] the target is T4, Beta-2 adrenergic receptor (Homo sapiens, UniProt P07550). Nature of the data set: Agonist activity at recombinant human beta2 adrenergic receptor expressed in CHO cells assessed as accumulation of cyclic AMP after 30 mins. It is filed as cell-based.
The target of data set [11] is T3, Beta-1 adrenergic receptor. Nature of the data set: Intrinsic activity at recombinant human beta1 adrenergic receptor assessed as accumulation of cyclic AMP after 30 mins relative to isoproterenol. The note with it: 0.5 h.
Data set [12] deals with T4, Beta-2 adrenergic receptor. As to the kind of experiment: Intrinsic activity at recombinant human beta2 adrenergic receptor assessed as accumulation of cyclic AMP after 30 mins relative to isoproterenol.
A short description of data set [13]: Intrinsic clearance in Sprague-Dawley rat liver microsomes at 0.5 uM in presence of NADPH by LC-MS/MS analysis. It is filed as ADME, microsome. The note with it: […]. The procedure, abridged:
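Pooled male Sprague-Dawley rat liver microsomes (0.5 mg/mL final) in 100 mM Tris-HCl pH 7.4 with NADPH-regenerating mix plus UDP-GA, test compound 0.5 µM, 20 min at 37 °C. Acetonitrile stop, LC-MS/MS. CLint,u is scaled with 44.8 mg protein/g liver and 40.0 g liver/kg, and corrected by fu from ultracentrifugation (160,000g, 16 h, 37 °C).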

Data set [14] is described as follows: Cmax in Sprague-Dawley rat at 5 mg/kg, po by LC-MS/MS analysis. On the set-up: dose 5 mg/kg, route oral. It is filed as ADME, organism-based. The note with it: in vivo. The procedure, abridged: (§1)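 Male Sprague-Dawley rats (n = 2 or 3) dosed orally at 5 mg/kg in saline or water (5 mL/kg). Blood taken from the subclavian vein at 0.5, 1, 2, 4, 6 and 8 h; plasma separated by centrifugation, stored at -20 °C, and drug levels measured by LC-MS/MS. Values are mean ± SD (n = 3) or the average of two experiments.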

Data set [15] is described as follows: AUC in Sprague-Dawley rat at 5 mg/kg, po by LC-MS/MS analysis. It is filed as ADME, organism-based. The note with it: in vivo. The essentials:
as §1

A short description of data set [16]: Half life in Sprague-Dawley rat at 5 mg/kg, po by LC-MS/MS analysis. It is filed as ADME, organism-based. The note with it: in vivo. The procedure, abridged: as §1
The target of data set [17] is Adrenoceptor beta 3 (Callithrix jacchus) (UniProt F6XZF4). Nature of the data set: Agonist activity at beta3 adrenergic receptor in marmoset urinary bladder smooth muscle strips assessed as induction of KCl-precontracted muscle relaxation treated every 20 mins.
Another data set has as its target CYP2D6 (Homo sapiens, UniProt P10635). Nature of the data set: Inhibition of CYP2D6 (unknown origin) at 10 uM relative to control. It is filed as ADME.
Data set [18] relates to Rattus norvegicus. Nature of the data set: Cardiotoxicity in Sprague-Dawley rat assessed as increase in heart beat rate at 3 mg/kg, iv after 30 mins (reference value: 1.8 +/- 0.9%). The note with it: in vivo, 0.5 h. It is filed as toxicity, organism-based.
In data set [19] the test system is Rattus norvegicus. Nature of the data set: Cardiotoxicity in Sprague-Dawley rat assessed as increase in mean blood pressure at 3 mg/kg, iv after 30 mins (reference value: 1 +/- 0.5%). It is filed as toxicity, organism-based. The note with it: in vivo, 0.5 h.
Data set [20] has as its system Rattus norvegicus. Nature of the data set: Cardiotoxicity in Sprague-Dawley rat assessed as decrease in mean blood pressure at 3 mg/kg, iv after 30 mins (reference value: 5.4 +/- 1.9%). On the set-up: scale not given: the % may be the effect or the level left. The note with it: in vivo, 0.5 h. It is filed as toxicity, organism-based.

A word on the EC50: it is the midpoint of the concentration-response curve. In general, solubility refers to how much of the substance goes into solution per volume. What is called Cmax is the peak of the concentration-time curve. What is called AUC is the area under the concentration-time curve, a measure of exposure. For orientation: half-life means the time in which the quantity being followed falls by half. By inhibition is commonly meant the drop in the measured response relative to a control, in per cent.

Converted amounts (≈) assume the structure as drawn. The source made the active and inactive calls. No cut-off for these calls is given here.

T4 sequence (P07550 whole entry): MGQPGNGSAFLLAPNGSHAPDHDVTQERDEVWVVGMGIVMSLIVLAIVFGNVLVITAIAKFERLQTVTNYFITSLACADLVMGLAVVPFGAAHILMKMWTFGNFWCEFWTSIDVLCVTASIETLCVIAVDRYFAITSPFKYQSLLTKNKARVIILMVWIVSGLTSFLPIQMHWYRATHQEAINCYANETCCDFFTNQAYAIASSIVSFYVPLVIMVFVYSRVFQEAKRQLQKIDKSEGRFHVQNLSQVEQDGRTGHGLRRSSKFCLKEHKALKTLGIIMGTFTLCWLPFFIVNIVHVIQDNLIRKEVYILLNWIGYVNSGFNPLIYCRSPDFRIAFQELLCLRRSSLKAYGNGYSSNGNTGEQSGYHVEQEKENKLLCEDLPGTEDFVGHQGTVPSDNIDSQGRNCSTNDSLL
T3 sequence (P08588 whole entry): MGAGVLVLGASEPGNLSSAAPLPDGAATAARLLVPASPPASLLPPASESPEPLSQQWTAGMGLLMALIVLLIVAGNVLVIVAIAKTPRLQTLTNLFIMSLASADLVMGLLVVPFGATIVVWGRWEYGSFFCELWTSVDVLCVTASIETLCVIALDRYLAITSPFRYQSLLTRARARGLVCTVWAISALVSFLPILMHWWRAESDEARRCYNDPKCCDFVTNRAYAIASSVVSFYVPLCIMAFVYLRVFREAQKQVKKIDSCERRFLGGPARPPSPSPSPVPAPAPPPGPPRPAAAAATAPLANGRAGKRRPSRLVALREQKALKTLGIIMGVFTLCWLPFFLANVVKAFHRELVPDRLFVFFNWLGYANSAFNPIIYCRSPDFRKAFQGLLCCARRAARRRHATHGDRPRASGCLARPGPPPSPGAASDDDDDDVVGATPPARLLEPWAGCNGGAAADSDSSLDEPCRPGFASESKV
Sequence of Adrenoceptor beta 3 (Callithrix jacchus) (F6XZF4 as listed by the source): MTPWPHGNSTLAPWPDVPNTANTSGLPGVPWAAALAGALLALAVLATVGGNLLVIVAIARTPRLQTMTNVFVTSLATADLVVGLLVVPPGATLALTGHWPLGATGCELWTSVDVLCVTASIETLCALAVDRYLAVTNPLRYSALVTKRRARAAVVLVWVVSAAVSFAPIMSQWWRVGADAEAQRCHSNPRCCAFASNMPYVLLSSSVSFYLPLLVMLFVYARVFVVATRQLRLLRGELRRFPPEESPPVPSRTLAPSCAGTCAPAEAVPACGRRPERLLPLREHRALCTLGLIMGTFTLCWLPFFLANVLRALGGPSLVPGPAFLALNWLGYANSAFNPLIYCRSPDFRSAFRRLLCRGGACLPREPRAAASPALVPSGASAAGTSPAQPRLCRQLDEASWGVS
Sequence of CYP2D6 (P10635 whole entry): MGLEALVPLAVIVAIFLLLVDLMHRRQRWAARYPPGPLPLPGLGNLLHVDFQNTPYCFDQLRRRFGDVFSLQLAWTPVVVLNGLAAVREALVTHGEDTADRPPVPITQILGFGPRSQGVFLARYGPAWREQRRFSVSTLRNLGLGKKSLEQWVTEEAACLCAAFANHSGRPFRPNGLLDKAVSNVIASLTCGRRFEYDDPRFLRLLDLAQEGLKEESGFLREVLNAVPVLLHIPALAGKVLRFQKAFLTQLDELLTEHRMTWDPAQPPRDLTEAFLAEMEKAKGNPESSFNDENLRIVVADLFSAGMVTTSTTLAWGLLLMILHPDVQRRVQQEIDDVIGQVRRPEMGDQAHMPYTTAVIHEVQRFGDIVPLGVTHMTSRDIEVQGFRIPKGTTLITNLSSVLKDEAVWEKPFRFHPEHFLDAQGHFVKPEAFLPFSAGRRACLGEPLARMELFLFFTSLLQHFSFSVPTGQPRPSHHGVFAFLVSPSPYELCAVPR

On to `Cc1n[nH]c2cc(OCCNC[C@H](O)c3cccc(NS(=O)(=O)c4ccccc4)c3)ccc12`, for which the 50% effective concentration (EC50) was 0.0039 µM in data set [1], > 10 µM in data set [3], > 10 µM in [9] and > 10 µM in [10]. Further, the figures for the Intrinsic activity in data set [2] and in data set [11] were 85% and 10%, respectively. In addition, the Emax in data set [4] is 0%. Also, in the data set filed under Homo sapiens, the Ratio EC50 is > 2560. In addition, the CLint scaled at 1 µM in data set [5] is 27.8 L/h/kg. Besides, the results for the solubility at 18 h in [6] and in data set [7] were 300 µM (≈ 140 µg/mL) and 229 µM (≈ 107 µg/mL), respectively. Besides, the Papp at 1 h, 50 µM in [8] is 51 nm/s. For the same molecule, the Emax at 0.5 h in [12] stood at 0%.
For the molecule `CC(C)c1n[nH]c2cc(OCCNC[C@H](O)c3cccc(NS(C)(=O)=O)c3)ccc12`, the Emax in data set [4] was found to be 9.1%. Moreover, in the data set listed under Homo sapiens, the Ratio EC50 was > 769. For the same molecule, the CLint scaled at 1 µM in [5] worked out at 11.6 L/h/kg. For the same molecule, in data set [13], the CLint scaled at 0.5 µM was determined as 12.7 L/h/kg. Further, the solubility at 18 h came to 295 µM (≈ 128 µg/mL) in [6] and 267 µM (≈ 115 µg/mL) in [7]. For the same molecule, in data set [14], the highest concentration (Cmax) is 0.0452 µg/mL. Besides, the AUC in [15] amounted to 0.2 µg·h/mL. Besides, in [16], the half-life was 1.62 h. For the same molecule, the Papp at 1 h, 50 µM in data set [8] is 41 nm/s. For the same molecule, in data set [11], the Intrinsic activity was 11.9%. Further, the Emax at 0.5 h in [12] was 5.6%.
As to `Cc1n[nH]c2cc(OCCNC[C@H](O)c3cccc(NS(C)(=O)=O)c3)ccc12`, the Emax in [4] was determined as 71%. Moreover, the Ratio EC50 in the data set listed under Homo sapiens is 10. Further, in data set [5], the CLint scaled at 1 µM was < 0.6 L/h/kg. The CLint scaled at 0.5 µM in [13] was determined as 6.18 L/h/kg. Also, the solubility at 18 h amounted to 285 µM (≈ 115 µg/mL) in [6] and 273 µM (≈ 110 µg/mL) in [7]. The same molecule registered a Cmax in data set [14] of 0.107 µg/mL. For the same molecule, the area under the curve (AUC) in [15] was 0.542 µg·h/mL. Besides, in data set [8], the Papp at 1 h, 50 µM came to 24 nm/s.
As to `CC(C)NCC(O)c1ccc(O)c(O)c1` (configuration not stated), the result in [17] was Active.
As for `CCCS(=O)(=O)Nc1cccc([C@@H](O)CNCCOc2ccc3c(C)n[nH]c3c2)c1`, the concentration for a half-maximal effect (EC50) in [1] came to 0.0065 µM; in [3], 0.163 µM. The Intrinsic activity in data set [2] was 79%. Also, in data set [4], the Emax stood at 84%. Also, the Ratio EC50 in the data set filed under Homo sapiens came to 25.
In the case of `CCc1n[nH]c2cc(OCCNC[C@H](O)c3cccc(NS(C)(=O)=O)c3)ccc12`, the Emax in [4] is 31%. In addition, in the data set listed under Homo sapiens, the Ratio EC50 is 61. Further, the CLint scaled at 1 µM in data set [5] came to 2.52 L/h/kg. The CLint scaled at 0.5 µM in data set [13] was 6.78 L/h/kg.
On to `Cc1n[nH]c2cc(OCCNC[C@H](O)c3cccc(NS(=O)(=O)C(C)C)c3)ccc12`, for which the results for the concentration for a half-maximal effect (EC50) in data set [1] and in data set [3] were 0.07 µM and 1.76 µM, respectively. In data set [2], the Intrinsic activity was found to be 90%. In addition, in data set [4], the Emax was 27%. Further, the Ratio EC50 in the data set filed under Homo sapiens worked out at 25.
Take `Cc1n[nH]c2cc(OCCNC[C@H](O)c3cccc(NS(=O)(=O)C4CC4)c3)ccc12`: the 50% effective concentration (EC50) in [1] came out at 0.043 µM; in [3] it was 1.25 µM. Moreover, the Intrinsic activity in [2] turned out to be 72%. The Emax in data set [4] amounted to 26%. In the data set listed under Homo sapiens, the Ratio EC50 worked out at 29.
At CYP2D6, `Nc1nc(CC(=O)Nc2ccc(CCNC[C@H](O)c3ccccc3)cc2)cs1` [MIRABEGRON] came in with an inhibition at 10 µM of 87%. Moreover, the Activity in the data set on Rattus norvegicus [18] was 10%; in the data set on Rattus norvegicus [19], 3.5%; in the data set on Rattus norvegicus [20], 38.3%.
Turning to `CS(=O)(=O)Nc1cccc([C@@H](O)CNCCOc2ccc3c(C4CCC4)n[nH]c3c2)c1`, the Emax in data set [4] is 4%. For the same molecule, the Ratio EC50 in the data set filed under Homo sapiens is > 151. The CLint scaled at 1 µM in data set [5] turned out to be 27.8 L/h/kg. Moreover, in data set [13], the CLint scaled at 0.5 µM was determined as 38.5 L/h/kg.
In the case of `Cc1n[nH]c2cc(OCCNC[C@H](O)c3cccc(NS(=O)(=O)C4CCCC4)c3)ccc12`, the figures for the half-maximal effective concentration (EC50) in [1] and in [3] were 0.309 µM and > 10 µM, respectively. For the same molecule, in data set [2], the Intrinsic activity was 58%. Also, the Emax in [4] was found to be 0%. For the same molecule, in the data set filed under Homo sapiens, the Ratio EC50 was > 32.
